# Most compounds without a hit are left out; they make up all but 4% or so of the library.
# FGF22 binding – FGF22 (human) thermal shift binding. Q9HCT0. recombinant FGF22 thermal shift, SYPRO orange fluorescence; percent of sucrose octasulfate shift, DMSO zero. AID 651658. activity (Tm shift, normalised), % at 9.99 µM. 340,000 compounds, 1.5% hits;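 active = mean Tm shift, scaled 0 neutral to 100 positive control, at about 1.3% or above, every replicate too, limit read from the data; inconclusive = no clear call, values can overlap the other calls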
# Target sequence (Q9HCT0 whole entry, looked up): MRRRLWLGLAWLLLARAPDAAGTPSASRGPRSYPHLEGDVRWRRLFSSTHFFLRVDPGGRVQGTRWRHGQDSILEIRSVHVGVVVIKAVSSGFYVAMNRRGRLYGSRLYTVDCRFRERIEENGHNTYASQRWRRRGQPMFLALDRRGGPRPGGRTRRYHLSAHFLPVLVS
# rRNA inh HTS – selective bacterial rRNA inhibition in E. coli. GFP signal change (wild-type ribosome), % (concentration not given with the values). AID 720706. E. coli WT GFP vs humanized-ribosome RFP mutants, fluorescence, 24 h; active compounds read low; DMSO median 0, no signal -100. 350,000 compounds, 1.6% hits;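 active = significant combined selectivity score with lowered wild-type GFP, culture density cut under 30%, mutant RFP and density less affected; inactive = any of these conditions unmet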
# Statin myotox sup – suppressors of simvastatin-induced myotoxicity in C2C12 myotubes. AID 602340. ATP luminescence, 48 h; scaled: DMSO 0, geranylgeraniol control 100. 330,000 compounds, 0.78% hits. rescue of ATP level, % at 7.49 µM;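 active = mean ATP rescue above about 67%, or every replicate alone reaching that limit, limit read from the data, passing the limit was not always enough; inconclusive = no clear call, values can overlap the other calls; inactive = mean under the limit and some replicate under it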;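 also: myotubes were challenged with 10 µM simvastatin during compound exposure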
# FN deposit inh – fibronectin deposition inhibition. 350,000 compounds, 0.086% hits. inhibition, % at 12.6 µM. AH1F fibroblasts, Alexa488-fibronectin deposition fluorescence, overnight;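 active = mean inhibition across replicates of 30% or more, regardless of how many single replicates reach that level; inconclusive = mean under 30% yet at least half of replicates reach 30%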;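 also: positive control wells lacked labelled fibronectin entirely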
#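 Schedule: 1 h cell adhesion before compound, then overnight fibronectin incubation; test system: AH1F fibroblast monolayer depositing Alexa488-labelled fibronectin into matrix; quantity: 10000 AH1F cells per well; probe or stimulus: fluorescent fibronectin at 24 nM final; signal: fluorescence, ex 485 nm, em 525 nm; evaluation: percent inhibition as loss of matrix-bound fibronectin fluorescence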
# SIRT5 inh – inhibitors of human sirtuin-5 desuccinylase; Q9NXA8; Purified SirT5, succinyl-peptide AMC, trypsin-coupled fluorescence; inhibition, % at 15 µM; 330,000 compounds, 1.1% hits; AID 652115; in the data active = inhibition above about 15%; inconclusive = no clear call, values can overlap the other calls
# Target sequence (Q9NXA8 whole entry, looked up): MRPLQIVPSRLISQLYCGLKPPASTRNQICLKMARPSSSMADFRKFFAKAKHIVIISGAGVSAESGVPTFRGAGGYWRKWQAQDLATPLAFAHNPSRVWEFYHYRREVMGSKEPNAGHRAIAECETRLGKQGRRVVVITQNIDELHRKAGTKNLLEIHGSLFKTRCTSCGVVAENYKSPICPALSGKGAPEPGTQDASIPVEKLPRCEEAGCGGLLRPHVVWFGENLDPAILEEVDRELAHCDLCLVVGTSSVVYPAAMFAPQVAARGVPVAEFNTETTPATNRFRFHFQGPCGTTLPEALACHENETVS
# E-selectin induc – E-selectin induction on HUVECs | P16581 | activation, % at 7.58 µM | 260,000 compounds, 0.37% hits | HUVEC E-selectin immunofluorescence imaging; normalized: neutral wells 0, TNF-alpha wells 100;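 active = mean E-selectin-positive cell signal at least 10% of the positive control, reached in at least 60% of replicates, without over 20% cell loss; inconclusive = no rule given, readout overlaps actives, possibly toxicity-flagged; inactive = the rest, including those meeting only one limit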
#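 Assay system: HUVEC primary endothelial cells. Input: 3,000 HUVEC seeded per well. Doses: one compound dose added by pin transfer. Read-out basis: % PE-positive cells. Benchmarks: TNF-alpha high, DMSO low. Detection: immunofluorescence imaging. Buffer or medium: EGM-2, gelatin.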
# * = called active by the depositor; ? = inconclusive; · = not tested or not shown.
SMILES,FGF22 binding,rRNA inh HTS,Statin myotox sup,FN deposit inh,SIRT5 inh,E-selectin induc
COCC#Cc1cnc2c(c1)C(=O)N([C@H](C)CO)C[C@@H](C)[C@H](CN(C)C(=O)Cc1ccccc1)O2,0,-2,-11,·,31*,1
O=C(C1CCCC1)N1CC(=O)N2[C@H](CO)[C@H](c3ccc(-c4ccccc4F)cc3)[C@@H]2C1,·,-3,·,2,0,0
CC(C)C(NC(=O)C1CCCCC1)C(=O)Nc1ccncc1 (configuration not stated),·,·,124*,·,·,·
Cc1ccc(S(=O)(=O)c2cccc(S(=O)(=O)N3CCCC3)c2)cc1S(=O)(=O)N1CCCC1,·,·,90*,7,·,·
CCCCn1c(-c2csc(C(C)C)c2)n[nH]c1=S,0,-52,-4,4,17*,2
CCCOc1ccc(C(=O)C(CN2CCOCC2)c2ccccc2)cc1 (configuration not stated),·,·,78*,·,·,·
COc1ccc(NC(=O)CCN2C(=O)C3C4C=CC(C4)C3C2=O)cc1 (configuration not stated),0,5,1,·,-4,·
CC1CN(CCOc2ccccc2-c2ccccc2)CC(C)O1 (configuration not stated),0,-46,·,-12,31*,1
C[C@@H]1CCCCO[C@H](CN(C)C(=O)Nc2ccc(F)cc2)[C@@H](C)CN([C@@H](C)CO)C(=O)c2cc(NC(=O)c3ccccc3)ccc2O1,0,-4,·,·,-3,0
Cc1cc(=O)[nH]c(SCC(=O)NC2CCCCCC2)n1,0,6,72*,-16,·,0
COC(=O)C[C@@H]1CC[C@H]2[C@H](COc3ccc(NC(=O)Nc4ccccc4C)cc3C(=O)N2C)O1,0,1,-12,2,2,0
CC(=O)Nc1cccc(-c2ccnc3c2CC(C(=O)NCc2ccc(F)c(F)c2)O3)c1 (configuration not stated),0,-1,-5,2,15*,·
COc1ccc(/C=N\NC(=O)c2ccc(Cn3cc(Br)c([N+](=O)[O-])n3)o2)c(OC)c1C,44*,19,·,17,-3,·
COc1ccccc1-c1cc(C(=O)NN)[nH]n1,0,-20*,·,-5,-2,23
COc1ccc(C(=O)NCc2nc(C)c(C)s2)cc1OC1CCN(C(C)C)CC1,0,5,-3,16,15*,0
Cc1noc(C)c1NC(=O)N(C)C[C@H]1Oc2ccc(NS(=O)(=O)c3c(C)noc3C)cc2CC(=O)N([C@@H](C)CO)C[C@H]1C,0,4,-43,8,0,0
[O-][n+]1cccc2ncc3cscc3c21,0,9,·,0,-1,431*
COc1ccc(C)cc1NC(=O)C1CCCN1C(=O)OCc1ccccc1 (configuration not stated),·,·,132*,·,·,·
O=S(=O)(NCc1csc(-c2cccs2)n1)c1ccc(Cl)cc1,0,-36,24,6,·,52*
O=C(NCC1CCCO1)c1cccc(NC(=O)c2ccc(Br)cc2)c1 (configuration not stated),0,1,-3,2,-1,0
CCc1ccccc1NC(=O)CN(C)Cc1c(O)ccc2ccccc12,0,-1,8,-2,-4,0
CN(CC(=O)Nc1ccc(F)cc1)CC(=O)N1CCc2ccccc21,·,-7,11,-1,-2,3
O=C(Nc1ccc2c(c1)[C@@H]1C[C@H](CC(=O)N3CCc4ccccc4C3)O[C@@H](CO)[C@@H]1O2)c1ccc2c(c1)OCO2,0,-14,13,9,4,0
Cc1cccc(S(=O)(=O)N[C@H]2CC[C@H](CCNC(=O)c3cnccn3)O[C@@H]2CO)c1,0,-5,-9,5,0,0
COCC(=O)N(C)C[C@H]1Oc2cc(C#CC(C)(C)O)ccc2S(=O)(=O)N([C@@H](C)CO)C[C@@H]1C,0,4,8,·,-3,0
SMILES,FGF22 binding,rRNA inh HTS,Statin myotox sup,FN deposit inh,SIRT5 inh,E-selectin induc
COCC(=O)Nc1ccc2c(c1)C(=O)N(C)[C@H]1CC[C@@H](CC(=O)NCC3CCCCC3)O[C@H]1CO2,0,0,31,-21,7,0
Cc1nc2ccccc2c(=O)n1/N=C/c1ccc(O)cc1,0,3,-7,·,-4,·
O=C(Nc1cc(F)ccc1F)N[C@@H]1CC[C@@H](CCn2cc(C3CC3)nn2)O[C@H]1CO,0,-3,2,-3,1,0
CN(C)CC(=O)N1CC(=O)N2[C@H](CO)[C@@H](c3ccc(/C=C/c4ccccc4)cc3)[C@H]2C1,·,6,·,·,-5,0
COc1ccccc1OCCn1cc(C=O)c2ccccc21,0,-2,7,-2,2,?
C[C@@H]1CN([C@@H](C)CO)C(=O)Cc2cc(NC(=O)CCN3CCOCC3)ccc2O[C@@H]1CN(C)Cc1ccncc1,0,-3,14,·,16*,19
COC(=O)c1sccc1NC(=O)CSCCc1ccncc1,43*,10,·,-2,0,·
COc1ccc(-n2cccc2/C=C2\C(=N)N3N=C(C(C)C)SC3=NC2=O)cc1,0,-40,·,-3,3,0
C=CCn1c(-c2cc(-c3ccc(C)cc3)nc3ccccc23)n[nH]c1=S,42,-29*,·,-8,-6,·
O=C(NNC(=O)C12CC3CC(CC(C3)C1)C2)c1cnccn1,·,·,·,3,·,·
CC1CCN(C(=O)N2c3ccccc3Sc3ccccc32)CC1,·,·,13,·,·,·
